The source made the active and inactive calls. The calls are words filed in the database; no cut-off is given here.
How the values were obtained:
[1] = biological target: Rhodesain (Trypanosoma brucei rhodesiense) (UniProt Q95PM0); assay: Inhibition of Trypanosoma brucei rhodesiense rhodesain assessed as second-order rate constant using Cbz-Phe-Arg-AMC as substrate measured for 10 mins by spectrofluorometric analysis
[2] = system: Trypanosoma brucei brucei; assay: Antitrypanosomal activity against Trypanosoma brucei brucei TC221 after 72 hrs by alamar blue assay; type: functional; settings: TC221, 72 h
Outline: (§1)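 T. b. brucei TC221 bloodstream-form proliferation measured by alamarBlue (resazurin reduced to resorufin by living cells); 48 h and 72 h read-outs. IC50 derived per Räz et al. method; each compound tested in duplicate, mean of two values.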

[3] = system: Trypanosoma brucei brucei; assay: Antitrypanosomal activity against Trypanosoma brucei brucei TC221 after 48 hrs by alamar blue assay; type: functional; settings: TC221, 48 h; outline: as §1
[4] = biological target: Rhodesain (Trypanosoma brucei rhodesiense) (UniProt Q95PM0); assay: Inhibition of Trypanosoma brucei rhodesiense rhodesain at 20 uM using Cbz-Phe-Arg-AMC as substrate measured for 5 mins by spectrofluorometric analysis relative to control
Outline: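 Rhodesain in 50 mM sodium acetate pH 5.5 with 5 mM DTT, 5 mM EDTA, 200 mM NaCl; inhibitor 20 µM, substrate Cbz-Phe-Arg-AMC; AMC fluorescence (ex 380/em 460 nm) followed 5 min; activity from slopes of fluorescence vs time versus DMSO control; run in duplicate.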

[5] = biological target: Trypanothione reductase (Trypanosoma cruzi) (UniProt P28593); assay: Inhibition of Trypanosoma cruzi trypanothione reductase at 5 uM using 100 uM trypanothione disulfide as substrate by spectrophotometric method relative to control
Outline: (§2)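 TcTryR (about 2 nM) in 40 mM HEPES, 1 mM EDTA, pH 7.5, 100 µM NADPH; inhibitor at fixed 2 or 5 µM (screening range 1–5 µM) from DMSO stock; TS2 fixed at 40 or 100 µM; absorbance decrease monitored; percent inhibition versus DMSO control.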

[6] = biological target: Trypanothione reductase (Trypanosoma cruzi) (UniProt P28593); assay: Inhibition of Trypanosoma cruzi trypanothione reductase at 5 uM using 40 uM trypanothione disulfide as substrate by spectrophotometric method relative to control; outline: as §2
[7] = biological target: Trypanothione reductase (Trypanosoma cruzi) (UniProt P28593); assay: Inhibition of Trypanosoma cruzi trypanothione reductase at 2 uM using 100 uM trypanothione disulfide as substrate by spectrophotometric method relative to control; outline: as §2
[8] = biological target: Trypanothione reductase (Trypanosoma cruzi) (UniProt P28593); assay: Inhibition of Trypanosoma cruzi trypanothione reductase at 2 uM using 40 uM trypanothione disulfide as substrate by spectrophotometric method relative to control; outline: as §2
Trypanosoma brucei [9] = assay: Inhibition of Trypanosoma brucei trypanothione reductase at 5 uM using 100 uM trypanothione disulfide as substrate by spectrophotometric method relative to control
Outline: (§3)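 TbTryR (about 2 nM) in 40 mM HEPES, 1 mM EDTA, pH 7.5 with 100 µM NADPH; inhibitor 5 µM from DMSO stock, fixed TS2 at 100 or 40 µM; NADPH consumption followed as absorbance decrease; inhibition relative to DMSO control.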

Trypanosoma brucei [10] = assay: Inhibition of Trypanosoma brucei trypanothione reductase at 5 uM using 40 uM trypanothione disulfide as substrate by spectrophotometric method relative to control; outline: as §3
Leishmania infantum = assay: Antileishmanial activity against Leishmania infantum; type: functional
J774.1 = assay: Cytotoxicity against mouse J774.1 cells after 24 hrs by alamar blue assay; type: cell-based; settings: J774.1, 24 h
[11] = Selectivity index, ratio of IC50 for mouse J774.1 cells to IC50 for Trypanosoma brucei brucei TC221 measured after 48 hrs; type: toxicity; settings: J774.1 cells (versus Trypanosoma brucei brucei TC221), read-out: Ratio IC50
Outline: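 Selectivity index computed as IC50 (J774.1 macrophages, alamarBlue) divided by IC50 (T. b. brucei TC221, alamarBlue); duplicate determinations, means used.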

[12] = Stability of the compound; type: physicochemical
[13] = Mixed-type inhibition of Trypanosoma brucei trypanothione reductase assessed as enzyme-substrate complex using varying levels of trypanothione disulfide as substrate by Lineweaver-burk plot analysis
Outline: (§4)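 TbTryR kinetics in HEPES/EDTA pH 7.5 with 100 µM NADPH; TS2 varied 20–200 µM at several inhibitor levels, DMSO control; Lineweaver-Burk plots; Ki and Ki' fitted.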

[14] = Mixed-type inhibition of Trypanosoma brucei trypanothione reductase assessed as enzyme-substrate-inhibitor complex using varying levels of trypanothione disulfide as substrate by Lineweaver-burk plot analysis; outline: as §4
[15] = Inhibition of trypanothione reductase
Rhodesain = Rhodesain (Trypanosoma brucei rhodesiense, UniProt Q95PM0); assay: Inhibition of Trypanosoma brucei rhodesiense rhodesain using Cbz-Phe-Arg-AMC as substrate measured for 10 mins by spectrofluorometric analysis
[16] = biological target: Rhodesain (Trypanosoma brucei rhodesiense) (UniProt Q95PM0); assay: Inhibition of Trypanosoma brucei rhodesiense rhodesain using Cbz-Phe-Arg-AMC as substrate by spectrofluorometric analysis
[17] = biological target: Trypanothione reductase (Trypanosoma cruzi) (UniProt P28593); assay: Inhibition of Trypanosoma cruzi trypanothione reductase at 50 uM using 100 uM trypanothione disulfide as substrate by spectrophotometric method relative to control

Trypanothione reductase (Trypanosoma cruzi), sequence (P28593 whole entry, looked up): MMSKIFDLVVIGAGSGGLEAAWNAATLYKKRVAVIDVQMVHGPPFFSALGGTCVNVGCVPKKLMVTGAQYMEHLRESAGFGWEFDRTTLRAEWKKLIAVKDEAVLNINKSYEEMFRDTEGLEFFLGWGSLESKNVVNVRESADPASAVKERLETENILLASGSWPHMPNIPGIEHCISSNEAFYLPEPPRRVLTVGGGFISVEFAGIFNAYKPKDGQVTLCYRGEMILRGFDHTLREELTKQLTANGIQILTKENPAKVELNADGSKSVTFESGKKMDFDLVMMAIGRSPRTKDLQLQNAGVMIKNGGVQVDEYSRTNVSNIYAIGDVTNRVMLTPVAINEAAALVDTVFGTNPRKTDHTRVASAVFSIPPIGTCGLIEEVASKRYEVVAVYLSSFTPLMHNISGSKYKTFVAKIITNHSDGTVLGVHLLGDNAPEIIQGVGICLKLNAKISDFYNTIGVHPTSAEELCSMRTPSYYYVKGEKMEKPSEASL
Rhodesain (Trypanosoma brucei rhodesiense), sequence (Q95PM0 1-450): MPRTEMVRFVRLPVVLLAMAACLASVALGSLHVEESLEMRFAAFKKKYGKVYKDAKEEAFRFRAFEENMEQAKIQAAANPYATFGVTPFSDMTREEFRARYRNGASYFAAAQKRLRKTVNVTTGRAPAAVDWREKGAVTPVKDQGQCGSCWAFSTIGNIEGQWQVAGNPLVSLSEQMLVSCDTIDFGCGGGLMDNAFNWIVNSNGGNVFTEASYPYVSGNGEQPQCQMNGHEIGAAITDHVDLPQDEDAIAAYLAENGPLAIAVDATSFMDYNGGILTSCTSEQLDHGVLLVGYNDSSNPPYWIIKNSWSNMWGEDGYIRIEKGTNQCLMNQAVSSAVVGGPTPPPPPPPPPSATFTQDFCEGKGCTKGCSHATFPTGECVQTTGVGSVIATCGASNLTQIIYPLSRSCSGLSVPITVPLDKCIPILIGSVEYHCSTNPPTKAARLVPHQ
Rhodesain, sequence (Q95PM0 whole entry): as the sequence (Q95PM0 1-450) above

## CN1CCN(C(=O)N[C@@H](Cc2ccccc2)C(=O)N[C@H](/C=C/S(=O)(=O)c2ccccc2)CCc2ccccc2)CC1
[1]
  K: 500000 M⁻¹ s⁻¹

## c1ccc2c(NCCCCCCCNc3c4c(nc5ccccc35)CCCC4)c3c(nc2c1)CCCC3
[2]
  IC50: 590 nM
[3]
  IC50: 160 nM
[4]
  inhibition: 44%
[5]
  inhibition: 51 to 55%
[6]
  inhibition: 66.4%
[7]
  inhibition: 23.2 to 25.8%
[8]
  inhibition: 34.4 to 37.8%
Trypanosoma brucei [9]
  inhibition: 53%
Trypanosoma brucei [10]
  inhibition: 66%
Leishmania infantum
  Activity: Active

## C1=Cc2c(nc3ccccc3c2NCCCCCCCNc2c3c(nc4ccccc24)CCC=C3)CC1
[2]
  IC50: 10 nM
[3]
  IC50: 10 nM
J774.1
  IC50: 1500 nM
[11]
  selectivity ratio at 48 h: 152
[12]
  Stability: Stable
Trypanosoma brucei [9]
  inhibition: 53%
Trypanosoma brucei [10]
  inhibition: 47%
[13]
  Ki: 1200 nM
[14]
  Ki: 12000 nM
Leishmania infantum
  Activity: Active
[15]
  inhibition: Active

## c1ccc2c(NCCCCCCCCNc3c4c(nc5ccccc35)CCCC4)c3c(nc2c1)CCCC3
[2]
  IC50: 660 nM
[3]
  IC50: 400 nM
[4]
  inhibition: 87%
Rhodesain
  IC50: 16900 nM
[16]
  inhibition: Dose-dependent effect
[5]
  inhibition: 64.4 to 68.5%
[6]
  inhibition: 73.3 to 78.3%
[7]
  inhibition: 28.8 to 32.9%
[8]
  inhibition: 45 to 46.7%
[17]
  inhibition: 100%
Leishmania infantum
  Activity: Active

Source: ChEMBL document CHEMBL4052757, “Bistacrines as potential antitrypanosomal agents” (Bioorg Med Chem, 2017)
